Measurements taken from PubChem BioAssay AID504907 (The Scripps Research Institute Molecular Screening Center, 2011).

Biological target: Glucose-6-phosphatase catalytic subunit 1 (Homo sapiens) (UniProt P35575)
Assay: endogenous G6PC mRNA suppression, late-stage follow-up, mechanism study for RORA inverse agonist project, cell-based, real-time PCR, fluorescence, assay provider (AID 504907)
Details: HepG2 G6PC mRNA RT-qPCR, 20 h, at 10 µM, stronger effect = lower value
In short: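 Test system – HepG2 cells, native G6Pase gene · Compound dosing – single nominal 10 µM test compound dose, DMSO vehicle · Incubation – 20 h compound exposure of HepG2 cells · Signal – SYBR Green real-time RT-PCR of G6Pase mRNA · Evaluation – mean fold change in G6Pase mRNA relative to vehicle · Controls – vehicle cells, ROR-targeting siRNA as inhibition reference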

Sequence of Glucose-6-phosphatase catalytic subunit 1 (Homo sapiens) (P35575 whole entry, looked up): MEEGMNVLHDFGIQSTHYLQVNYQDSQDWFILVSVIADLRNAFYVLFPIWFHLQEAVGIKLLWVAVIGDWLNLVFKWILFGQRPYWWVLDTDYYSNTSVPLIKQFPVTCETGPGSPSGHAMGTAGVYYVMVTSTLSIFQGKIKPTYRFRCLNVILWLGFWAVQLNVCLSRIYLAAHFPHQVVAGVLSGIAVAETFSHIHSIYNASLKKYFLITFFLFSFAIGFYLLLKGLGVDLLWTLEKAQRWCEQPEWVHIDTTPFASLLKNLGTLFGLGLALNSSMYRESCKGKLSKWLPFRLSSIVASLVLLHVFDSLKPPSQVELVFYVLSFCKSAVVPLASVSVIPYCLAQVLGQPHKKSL

**Q.** What does the source list for `O=S(=O)(Nc1ccc(C(O)(C(F)(F)F)C(F)(F)F)cc1)c1cccs1`?
**A.** relative mRNA level (with RORA + RORG siRNA): 0.279; relative mRNA level (with control siRNA): 0.676
